Results from ChEMBL document CHEMBL4041498, “Antibacterial and Cytotoxic Actinomycins Y6-Y9 and Zp from Streptomyces sp. Strain Gö-GS12” (J Nat Prod, 2016).
≈ marks a conversion by molar mass, not a printed value. Numbered stars: 1 amine (or outer) side, 2 acyl side, 3 side chain; on linkers, the order of the positions; unused ones are H or OH. Bridge positions count the residues as written; N and C are the ends. Square brackets hold non-standard residues; d marks the D form. Peptide text beside a SMILES is read from it. I, II: the chains in the order shown. Actinocin(1to9) = Cc1c2oc3c(C)ccc(C(=O)[*:2])c3nc-2c(C(=O)[*:1])c(N)c1=O; Actinocin(9to1) = Cc1c2oc3c(C)ccc(C(=O)[*:1])c3nc-2c(C(=O)[*:2])c(N)c1=O; Pro(3S-OH,5S-Me) = C[C@H]1C[C@H](O)[C@@H](C(=O)O)N1; X2 = O=C([C@@H](N[*:1])[C@@H](CCl)O[*:3])[*:2]; X1 = O=C([C@@H](N[*:1])[C@@H](CO)O[*:3])[*:2]; Pro(5S-Me) = C[C@H]1CC[C@@H](C(=O)O)N1; Pro(4-oxo) = O=C1CN[C@H](C(=O)O)C1; NMeV = CN[C@H](C(=O)O)C(C)C; NMeA = CN[C@@H](C)C(=O)O; Sar = CNCC(=O)O

Experiments:
Staphylococcus aureus = test: Antibacterial activity against Staphylococcus aureus ATCC 6538 after incubated for 16 to 48 hrs at 28 to 37 degC by spectrofluorometric method; assay type: functional
Summary of the method: (§1)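 Overnight cultures (16 h, 37 °C, 250 rpm) were grown in tryptic soy broth (S. aureus, M. luteus), LB (B. subtilis, E. coli), nutrient broth (S. enterica), Middlebrook 7H9 + OADC (M. aurum) or YAPD (S. cerevisiae). They were diluted to OD600 ~0.1 and exposed to serial dilutions from a final maximum of ~10 μg/mL, then shaken at 160 rpm. OD600 was normalized to DMSO control, and MIC was taken as the lowest concentration inhibiting growth.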

Micrococcus luteus = test: Antibacterial activity against Micrococcus luteus ATCC 15307 after incubated for 16 to 48 hrs at 28 to 37 degC by spectrofluorometric method; assay type: functional; summary of the method: as §1
Bacillus spizizenii = test: Antibacterial activity against Bacillus subtilis ATCC 6633 after incubated for 16 to 48 hrs at 28 to 37 degC by spectrofluorometric method; assay type: functional; summary of the method: as §1
Mycolicibacterium aurum = test: Antibacterial activity against Mycobacterium aurum ATCC 23366 after incubated for 16 to 48 hrs at 28 to 37 degC […]; assay type: functional
[1] = Antibacterial activity against Salmonella enterica ATCC 10708 after incubated for 16 to 48 hrs at 28 to 37 degC by spectrofluorometric method; assay type: functional; summary of the method: as §1
Escherichia coli = test: Antibacterial activity against Escherichia coli ATCC 12435 after incubated for 16 to 48 hrs at 28 to 37 degC by spectrofluorometric method; assay type: functional; summary of the method: as §1
Saccharomyces cerevisiae = test: Antifungal activity against Saccharomyces cerevisiae ATCC 204508 after incubated for 16 to 48 hrs at 28 to 37 degC by spectrofluorometric method; assay type: functional
PC-3 = test: Cytotoxicity against human PC3 cells assessed as reduction in cell viability after 48 hrs by alamar blue assay; assay type: functional, cell-based; details: PC-3, 48 h
Summary of the method: (§2)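 A549 cells were grown in DMEM/F-12 Kaighn's and PC3 cells in MEM/EBSS, both with 10% heat-inactivated FBS, penicillin/streptomycin and 2 mM L-glutamine. Cells were seeded at 5 × 10^3 per well, attached 24 h at 37 °C in 5% CO2, then exposed for 2 days. Values are % of untreated control from three independent experiments.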

A549 = test: Cytotoxicity against human A549 cells assessed as reduction in cell viability after 48 hrs by alamar blue assay; assay type: functional, cell-based; details: A549, 48 h; summary of the method: as §2

SMILES	MIC (Staphylococcus aureus) [µg/mL]	MIC (Micrococcus luteus) [µg/mL]	MIC (Bacillus spizizenii) [µg/mL]	MIC (Mycolicibacterium aurum) [µg/mL]	MIC [1] [µg/mL]	MIC (Escherichia coli) [µg/mL]	MIC (Saccharomyces cerevisiae) [µg/mL]	EC50 (PC-3) [nM]	EC50 (A549) [nM]
Cc1c2oc3c(C)ccc(C(=O)N[C@@H]4C(=O)N[C@H](C(C)C)C(=O)N5[C@H](C(=O)N(C)CC(=O)N(C)[C@@H](C(C)C)C(=O)O[C@@H]4C)[C@@H](O)C[C@@H]5C)c3nc-2c(C(=O)OC[C@H](O)[C@@H]2NC(=O)[C@H](C)N(C)C(=O)CN(C)C(=O)[C@@H]3CC(=O)CN3C(=O)[C@@H](C(C)C)NC2=O)c(N)c1=O	> 9.33	4.67 (≈ 3.63 µM)	> 9.33	> 9.33	> 9.33	> 9.33	> 9.33		
Cc1c2oc3c(C)ccc(C(=O)N[C@@H]4C(=O)N[C@H](C(C)C)C(=O)N5[C@H](C(=O)N(C)CC(=O)N(C)[C@@H](C(C)C)C(=O)O[C@@H]4C)[C@@H](O)C[C@@H]5C)c3nc-2c2c(c1=O)N[C@H]([C@@H]1NC(=O)[C@H](C)N(C)C(=O)CN(C)C(=O)[C@@H]3CC(=O)CN3C(=O)[C@@H](C(C)C)NC1=O)COC2=O	2.37 (≈ 1.87 µM)	0.59 (≈ 0.465 µM)	0.59 (≈ 0.465 µM)	0.95 (≈ 0.748 µM)	> 9.46	> 9.46	9.46 (≈ 7.45 µM)	76.7	71.5
Cc1c2oc3c(C)ccc(C(=O)N[C@@H]4C(=O)N[C@H](C(C)C)C(=O)N5[C@H](C(=O)N(C)CC(=O)N(C)[C@@H](C(C)C)C(=O)O[C@@H]4C)[C@@H](O)C[C@@H]5C)c3nc-2c(C(=O)OC[C@H](O)[C@@H]2NC(=O)[C@H](C)N(C)C(=O)CN(C)C(=O)[C@@H]3C[C@@H](O)CN3C(=O)[C@@H](C(C)C)NC2=O)c(N)c1=O	> 9.32	4.66 (≈ 3.61 µM)	> 9.32	> 9.32	> 9.32	> 9.32	> 9.32		
Cc1c2oc3c(C)ccc(C(=O)N[C@@H]4C(=O)N[C@H](C(C)C)C(=O)N5[C@H](C(=O)N(C)CC(=O)N(C)[C@@H](C(C)C)C(=O)O[C@@H]4C)[C@@H](O)C[C@@H]5C)c3nc-2c(C(=O)N[C@@H]2C(=O)N[C@H](C(C)C)C(=O)N3CC(=O)C[C@H]3C(=O)N(C)CC(=O)N(C)[C@@H](C)C(=O)O[C@@H]2C)c(N)c1=O (I: T[dV][Pro(4-oxo)][Sar][NMeA] / II: T[dV][Pro(3S-OH,5S-Me)][Sar][NMeV]; ester I:1-I:C, II:1-II:C; linker I:N-II:N via Actinocin(1to9))					> 9.45				
Cc1c2oc3c(C)ccc(C(=O)N[C@@H]4C(=O)N[C@H](C(C)C)C(=O)N5[C@@H](C)CC[C@H]5C(=O)N(C)CC(=O)N(C)[C@@H](C(C)C)C(=O)O[C@@H]4C)c3nc-2c(C(=O)N[C@@H]2C(=O)N[C@H](C(C)C)C(=O)N3CC(=O)C[C@H]3C(=O)N(C)CC(=O)N(C)[C@@H](C)C(=O)O[C@@H]2C)c(N)c1=O (I: T[dV][Pro(4-oxo)][Sar][NMeA] / II: T[dV][Pro(5S-Me)][Sar][NMeV]; ester I:1-I:C, II:1-II:C; linker I:N-II:N via Actinocin(1to9))		0.003 (≈ 0.00239 µM)			> 9.57				
Cc1c2oc3c(C)ccc(C(=O)N[C@@H]4C(=O)N[C@H](C(C)C)C(=O)N5[C@@H](C)CC[C@H]5C(=O)N(C)CC(=O)N(C)[C@@H](C(C)C)C(=O)O[C@@H]4C)c3nc-2c(C(=O)N[C@@H]2C(=O)N[C@H](C(C)C)C(=O)N3[C@@H](C)CC[C@H]3C(=O)N(C)CC(=O)N(C)[C@@H](C(C)C)C(=O)O[C@@H]2C)c(N)c1=O (I: T[dV][Pro(5S-Me)][Sar][NMeV] / II: T[dV][Pro(5S-Me)][Sar][NMeV]; ester I:1-I:C, II:1-II:C; linker I:N-II:N via Actinocin(9to1))			0.006 (≈ 0.00467 µM)		> 9.36				
Cc1c2oc3c(C)ccc(C(=O)N[C@@H]4C(=O)N[C@H](C(C)C)C(=O)N5[C@H](C(=O)N(C)CC(=O)N(C)[C@@H](C(C)C)C(=O)O[C@@H]4C)[C@@H](O)C[C@@H]5C)c3nc-2c(C(=O)N[C@@H]2C(=O)N[C@H](C(C)C)C(=O)N3CC(=O)C[C@H]3C(=O)N(C)CC(=O)N(C)[C@@H](C)C(=O)O[C@@H]2CO)c(N)c1=O (I: [X1][dV][Pro(4-oxo)][Sar][NMeA] / II: T[dV][Pro(3S-OH,5S-Me)][Sar][NMeV]; ester I:1-I:C, II:1-II:C; linker I:N-II:N via Actinocin(1to9))		0.12 (≈ 0.0932 µM)			> 9.33				
Cc1c2oc3c(C)ccc(C(=O)N[C@@H]4C(=O)N[C@H](C(C)C)C(=O)N5[C@H](C(=O)N(C)CC(=O)N(C)[C@@H](C(C)C)C(=O)O[C@@H]4C)[C@@H](O)C[C@@H]5C)c3nc-2c(C(=O)N[C@@H]2C(=O)N[C@H](C(C)C)C(=O)N3CC(=O)C[C@H]3C(=O)N(C)CC(=O)N(C)[C@@H](C)C(=O)O[C@@H]2CCl)c(N)c1=O (I: [X2][dV][Pro(4-oxo)][Sar][NMeA] / II: T[dV][Pro(3S-OH,5S-Me)][Sar][NMeV]; ester I:1-I:C, II:1-II:C; linker I:N-II:N via Actinocin(1to9))					> 9.2				
Cc1c2oc3c(C)ccc(C(=O)N[C@@H]4C(=O)N[C@H](C(C)C)C(=O)N5CCC[C@H]5C(=O)N(C)CC(=O)N(C)[C@@H](C(C)C)C(=O)O[C@@H]4C)c3nc-2c(C(=O)N[C@@H]2C(=O)N[C@H](C(C)C)C(=O)N3CCC[C@H]3C(=O)N(C)CC(=O)N(C)[C@@H](C(C)C)C(=O)O[C@@H]2C)c(N)c1=O [DACTINOMYCIN] (I: T[dV]P[Sar][NMeV] / II: T[dV]P[Sar][NMeV]; ester I:1-I:C, II:1-II:C; linker I:N-II:N via Actinocin(1to9))	0.006 (≈ 0.00478 µM)	0.003 (≈ 0.00239 µM)	0.002 (≈ 0.00159 µM)	0.6 (≈ 0.478 µM)	9.57 (≈ 7.62 µM)		4.79 (≈ 3.82 µM)		
